Experimental data from ChEMBL document CHEMBL2146464, “Structure-activity relationship study of nitrosopyrimidines acting as antifungal agents” (Bioorg Med Chem, 2012).
Values after ≈ are worked out from the molar mass of the structure shown. Active and inactive are the calls of the source. The rule behind the calls is not given here.

How the values were obtained:
Candida albicans [1] = assay: Antifungal activity against Candida albicans ATCC 10231 after 48 hrs by NCCLS broth microdilution method; assay type: functional; conditions: ATCC 10231, 48 h, read-out: MIC100
Method in brief: (§1)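 Yeast MIC by NCCLS M27-A3 broth microdilution in RPMI-1640 buffered to pH 7.0 with MOPS. Twofold dilutions of 250–0.98 µg/mL, final DMSO ≤1%. Inoculum 1–5 × 10³ CFU/mL. Incubated at 30 °C in a moist dark chamber. Read visually at 48 h. MIC100 is the lowest concentration with no visible growth versus drug-free control.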

Candida tropicalis [2] = assay: Antifungal activity against Candida tropicalis after 48 hrs by NCCLS broth microdilution method; assay type: functional; conditions: read-out: MIC100; method in brief: as §1
Cryptococcus neoformans [3] = assay: Antifungal activity against Cryptococcus neoformans ATCC 32264 after 48 hrs by NCCLS broth microdilution method; assay type: functional; conditions: ATCC 32264, 48 h, read-out: MIC100; method in brief: as §1
Candida tropicalis [4] = assay: Antifungal activity against Candida tropicalis by microplate reader analysis; assay type: functional
Nannizzia gypsea [5] = assay: Antifungal activity against Microsporum gypseum CCC 115 by NCCLS broth microdilution method; assay type: functional; conditions: read-out: MIC100
Method in brief: (§2)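 MIC by broth microdilution per NCCLS M27-A3/M38-A2 in RPMI-1640 buffered to pH 7.0 with MOPS. Twofold dilutions from 250–0.98 µg/mL, final DMSO ≤1%. Inoculum 1–5 × 10³ CFU/mL. Incubated in a moist dark chamber, 30 °C for Aspergillus and 28–30 °C for dermatophytes. Read visually when control growth allowed. Endpoint is the lowest concentration giving total inhibition of visible growth (MIC100).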

Trichophyton rubrum [6] = assay: Antifungal activity against Trichophyton rubrum CCC 110 by NCCLS broth microdilution method; assay type: functional; conditions: read-out: MIC100; method in brief: as §2
[7] = system: Trichophyton mentagrophytes; assay: Antifungal activity against Trichophyton mentagrophytes ATCC 9972 by NCCLS broth microdilution method; assay type: functional; conditions: read-out: MIC100; method in brief: as §2
Candida albicans [8] = assay: Fungicidal activity against Candida albicans ATCC 10231 after 48 hrs by agar plate dilution method; assay type: functional; conditions: ATCC 10231, 48 h
Method in brief: (§3)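 MFC: after the microdilution MIC, material from each clear well was plated onto RPMI-1640 agar buffered with MOPS. Plates incubated at 30 °C and read after 48 h. MFC is the lowest concentration giving total inhibition of visible growth.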

Candida tropicalis [9] = assay: Fungicidal activity against Candida tropicalis after 48 hrs by agar plate dilution method; assay type: functional; method in brief: as §3
Cryptococcus neoformans [10] = assay: Fungicidal activity against Cryptococcus neoformans ATCC 32264 after 48 hrs by agar plate dilution method; assay type: functional; conditions: ATCC 32264, 48 h; method in brief: as §3
Nannizzia gypsea [11] = assay: Fungicidal activity against Microsporum gypseum CCC 115 after 48 hrs by agar plate dilution method; assay type: functional; conditions: CCC 115, 48 h; method in brief: as §3
Trichophyton rubrum [12] = assay: Fungicidal activity against Trichophyton rubrum CCC 110 after 48 hrs by agar plate dilution method; assay type: functional; conditions: CCC 110, 48 h
Method in brief: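 Samples from each clear well of the MIC broth microdilution tray were plated onto RPMI-1640 agar buffered with MOPS. That tray had compounds twofold diluted in RPMI (pH 7.0, MOPS) from 250–0.98 µg/mL with inoculum of 1–5 × 10³ CFU/mL, incubated at 28–30 °C for dermatophytes. Plates were incubated at 30 °C and read at 48 h. MFC was taken as the lowest concentration giving total inhibition of visible growth.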

[13] = system: Trichophyton mentagrophytes; assay: Fungicidal activity against Trichophyton mentagrophytes ATCC 9972 after 48 hrs by agar plate dilution method; assay type: functional; conditions: ATCC 9972, 48 h; method in brief: as §3
Aspergillus flavus = assay: Antifungal activity against Aspergillus flavus ATCC 9170 at 0.98 to 250 ug/mL by NCCLS broth microdilution method; assay type: functional, organism-based; method in brief: as §2
Aspergillus fumigatus = assay: Antifungal activity against Aspergillus fumigatus ATCC 26934 at 0.98 to 250 ug/mL by NCCLS broth microdilution method; assay type: functional, organism-based; method in brief: as §2
Aspergillus niger = assay: Antifungal activity against Aspergillus niger ATCC 9029 at 0.98 to 250 ug/mL by NCCLS broth microdilution method; assay type: functional, organism-based; method in brief: as §2
Candida albicans [14] = assay: Antifungal activity against Candida albicans ATCC 10231 assessed as growth inhibition at 250 ug/mL after 24 hrs by microplate reader analysis; assay type: functional; conditions: ATCC 10231, 24 h, read-out: GI
Method in brief: (§4)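 96-well RPMI-1640 wells with compound at final 250–0.98 µg/mL (DMSO ≤1%). Inoculum 100 µL, 1–5 × 10³ CFU/mL, 200 µL final. Each well includes growth (DMSO, no compound) and sterility controls. % inhibition = 100 − (CTW−SCW)/(GCW−SCW) × 100, run in duplicate.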

Candida tropicalis [15] = assay: Antifungal activity against Candida tropicalis assessed as growth inhibition at 250 ug/mL by microplate reader analysis; assay type: functional; conditions: read-out: GI
Cryptococcus neoformans [16] = assay: Antifungal activity against Cryptococcus neoformans ATCC 32264 assessed as growth inhibition at 250 ug/mL after 48 hrs by microplate reader analysis; assay type: functional; conditions: ATCC 32264, 48 h, read-out: GI
Method in brief: (§5)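 Microplate growth-inhibition assay in RPMI-1640, compound at final 250–0.98 µg/mL (DMSO ≤1%). Inoculum 1–5 × 10³ CFU/mL. Sterility and DMSO growth controls included. Percent inhibition is computed from blank-corrected OD relative to the growth control, tested in duplicate.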

Candida albicans [17] = assay: Antifungal activity against Candida albicans ATCC 10231 assessed as growth inhibition at 125 ug/mL after 24 hrs by microplate reader analysis; assay type: functional; conditions: ATCC 10231, 24 h, read-out: GI; method in brief: as §4
Candida tropicalis [18] = assay: Antifungal activity against Candida tropicalis assessed as growth inhibition at 125 ug/mL by microplate reader analysis; assay type: functional; conditions: read-out: GI
Cryptococcus neoformans [19] = assay: Antifungal activity against Cryptococcus neoformans ATCC 32264 assessed as growth inhibition at 125 ug/mL after 48 hrs by microplate reader analysis; assay type: functional; conditions: ATCC 32264, 48 h, read-out: GI; method in brief: as §5
Candida albicans [20] = assay: Antifungal activity against Candida albicans ATCC 10231 assessed as growth inhibition at 62.5 ug/mL after 24 hrs by microplate reader analysis; assay type: functional; conditions: ATCC 10231, 24 h, read-out: GI; method in brief: as §4
Candida tropicalis [21] = assay: Antifungal activity against Candida tropicalis assessed as growth inhibition at 62.5 ug/mL by microplate reader analysis; assay type: functional; conditions: read-out: GI
Cryptococcus neoformans [22] = assay: Antifungal activity against Cryptococcus neoformans ATCC 32264 assessed as growth inhibition at 62.5 ug/mL after 48 hrs by microplate reader analysis; assay type: functional; conditions: ATCC 32264, 48 h, read-out: GI; method in brief: as §5
Candida albicans [23] = assay: Antifungal activity against Candida albicans ATCC 10231 assessed as growth inhibition at 31.25 ug/mL after 24 hrs by microplate reader analysis; assay type: functional; conditions: ATCC 10231, 24 h, read-out: GI; method in brief: as §4
Candida tropicalis [24] = assay: Antifungal activity against Candida tropicalis assessed as growth inhibition at 31.25 ug/mL by microplate reader analysis; assay type: functional; conditions: read-out: GI
Cryptococcus neoformans [25] = assay: Antifungal activity against Cryptococcus neoformans ATCC 32264 assessed as growth inhibition at 31.25 ug/mL after 48 hrs by microplate reader analysis; assay type: functional; conditions: ATCC 32264, 48 h, read-out: GI; method in brief: as §5
Candida albicans [26] = assay: Antifungal activity against Candida albicans ATCC 10231 assessed as growth inhibition at 15.6 ug/mL after 24 hrs by microplate reader analysis; assay type: functional; conditions: ATCC 10231, 24 h, read-out: GI; method in brief: as §4
Candida tropicalis [27] = assay: Antifungal activity against Candida tropicalis assessed as growth inhibition at 15.6 ug/mL by microplate reader analysis; assay type: functional; conditions: read-out: GI
Cryptococcus neoformans [28] = assay: Antifungal activity against Cryptococcus neoformans ATCC 32264 assessed as growth inhibition at 15.6 ug/mL after 48 hrs by microplate reader analysis; assay type: functional; conditions: ATCC 32264, 48 h, read-out: GI; method in brief: as §5
Candida albicans [29] = assay: Antifungal activity against Candida albicans ATCC 10231 assessed as growth inhibition at 7.8 ug/mL after 24 hrs by microplate reader analysis; assay type: functional; conditions: ATCC 10231, 24 h, read-out: GI; method in brief: as §4
Candida tropicalis [30] = assay: Antifungal activity against Candida tropicalis assessed as growth inhibition at 7.8 ug/mL by microplate reader analysis; assay type: functional; conditions: read-out: GI
Cryptococcus neoformans [31] = assay: Antifungal activity against Cryptococcus neoformans ATCC 32264 assessed as growth inhibition at 7.8 ug/mL after 48 hrs by microplate reader analysis; assay type: functional; conditions: ATCC 32264, 48 h, read-out: GI; method in brief: as §5
Candida albicans [32] = assay: Antifungal activity against Candida albicans ATCC 10231 assessed as growth inhibition at 3.9 ug/mL after 24 hrs by microplate reader analysis; assay type: functional; conditions: ATCC 10231, 24 h, read-out: GI; method in brief: as §4
Candida tropicalis [33] = assay: Antifungal activity against Candida tropicalis assessed as growth inhibition at 3.9 ug/mL by microplate reader analysis; assay type: functional; conditions: read-out: GI
Cryptococcus neoformans [34] = assay: Antifungal activity against Cryptococcus neoformans ATCC 32264 assessed as growth inhibition at 3.9 ug/mL after 48 hrs by microplate reader analysis; assay type: functional; conditions: ATCC 32264, 48 h, read-out: GI; method in brief: as §5
Candida albicans [35] = assay: Antifungal activity against Candida albicans ATCC 10231 after 24 hrs by microplate reader analysis; assay type: functional; conditions: ATCC 10231, 24 h; method in brief: as §4
[36] = Acute toxicity in bony fish assessed as mortality at 35 ug/mL after 96 hrs; conditions: actinopterygii; read-out: Activity
Method in brief: (§6)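 Guppy (Poecilia reticulata) acute static exposure: 10 fish per concentration in 2 L wide-mouthed jars holding the test solution. Compounds were added from […] to give the final concentrations. Dead fish were counted and removed every 24 h, with general condition noted; percentage mortality was scored at 96 h. Two experiments, each in triplicate.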

[37] = Acute toxicity in bony fish assessed as mortality at 5 ug/mL after 96 hrs; conditions: actinopterygii; read-out: Activity; method in brief: as §6
Cryptococcus neoformans [38] = assay: Antifungal activity against Cryptococcus neoformans ATCC 32264 after 48 hrs by microplate reader analysis; assay type: functional; conditions: ATCC 32264, 48 h; method in brief: as §5

SMILES: COc1nc(N)c(N=O)c(Nc2ccccc2)n1
- MIC (Candida albicans [1]): 31.2 µg/mL (≈ 127 µM)
- MIC (Candida tropicalis [2]): 31.2 µg/mL (≈ 127 µM)
- MIC (Cryptococcus neoformans [3]): 15.6 µg/mL (≈ 63.6 µM)
- MIC50 (Candida tropicalis [4]): 7.8 µg/mL (≈ 31.8 µM)
- MIC (Nannizzia gypsea [5]): 62.5 µg/mL (≈ 255 µM)
- MIC (Trichophyton rubrum [6]): 125 µg/mL (≈ 510 µM)
- MIC [7]: 125 µg/mL (≈ 510 µM)
- MFC (Candida albicans [8]): 31.2 µg/mL (≈ 127 µM)
- MFC (Candida tropicalis [9]): 31.2 µg/mL (≈ 127 µM)
- MFC (Cryptococcus neoformans [10]): 62.5 µg/mL (≈ 255 µM)
- MFC (Nannizzia gypsea [11]): 62.5 µg/mL (≈ 255 µM)
- MFC (Trichophyton rubrum [12]): 250 µg/mL (≈ 1020 µM)
- MFC [13]: 250 µg/mL (≈ 1020 µM)
- Activity (Aspergillus flavus): inactive
- Activity (Aspergillus fumigatus): inactive
- Activity (Aspergillus niger): inactive
- inhibition of growth at 250 µg/mL (Candida albicans [14]): 100%
- inhibition of growth at 250 µg/mL (Candida tropicalis [15]): 100%
- inhibition of growth at 250 µg/mL (Cryptococcus neoformans [16]): 100%
- inhibition of growth at 125 µg/mL (Candida albicans [17]): 100%
- inhibition of growth at 125 µg/mL (Candida tropicalis [18]): 100%
- inhibition of growth at 125 µg/mL (Cryptococcus neoformans [19]): 100%
- inhibition of growth at 62.5 µg/mL (Candida albicans [20]): 100%
- inhibition of growth at 62.5 µg/mL (Candida tropicalis [21]): 100%
- inhibition of growth at 62.5 µg/mL (Cryptococcus neoformans [22]): 100%
- inhibition of growth at 31.25 µg/mL (Candida albicans [23]): 100%
- inhibition of growth at 31.25 µg/mL (Candida tropicalis [24]): 100%
- inhibition of growth at 31.25 µg/mL (Cryptococcus neoformans [25]): 100%
- inhibition of growth at 15.6 µg/mL (Candida albicans [26]): 98.1%
- inhibition of growth at 15.6 µg/mL (Candida tropicalis [27]): 88.2%
- inhibition of growth at 15.6 µg/mL (Cryptococcus neoformans [28]): 100%
- inhibition of growth at 7.8 µg/mL (Candida albicans [29]): 85%
- inhibition of growth at 7.8 µg/mL (Candida tropicalis [30]): 87.2%
- inhibition of growth at 7.8 µg/mL (Cryptococcus neoformans [31]): 91.2%
- inhibition of growth at 3.9 µg/mL (Candida albicans [32]): 4.7%
- inhibition of growth at 3.9 µg/mL (Candida tropicalis [33]): 4.1%
- inhibition of growth at 3.9 µg/mL (Cryptococcus neoformans [34]): 76.2%
- MIC50 (Candida albicans [35]): 7.8 µg/mL (≈ 31.8 µM)
- mortality at 96 h, 35 ug/mL [36]: 0%
- mortality at 96 h, 5 ug/mL [37]: 0%
- MIC50 (Cryptococcus neoformans [38]): 1.95 µg/mL (≈ 7.95 µM)
